A short description of data set [1]: Induction of nitric oxide release in phosphate buffer at pH 7.4 at 0.1 mM after 5 hrs by Griess method in presence of 0.5 mM of N-acetylcysteine. The class given is physicochemical. The conditions noted are these: pH 7.4, 5 h, 100 µM. A digest of the protocol:
(§1)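 Compound in DMF diluted to final 10^-4 M in 1:1 50 mM phosphate buffer pH 7.4/MeOH with 5×10^-4 M N-acetylcysteine, 37 °C. Aliquot mixed with Griess reagent, 10 min at room temperature, A546 read. Nitrite quantified against sodium nitrite standards (10–80 nmol/mL); NO expressed as mol/mol. n = 4 reaction mixtures per compound.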
In general terms: The Griess reaction detects nitrite, a stable product of nitric oxide.

Data set [2] is described as follows: Induction of nitric oxide release in phosphate buffer at pH 7.4 at 0.1 mM after 1 hr by Griess method in presence of 0.5 mM of N-acetylcysteine. The class given is physicochemical. The conditions noted are these: pH 7.4, 1 h, 100 µM. A digest of the protocol:
as §1

Data set [3] can be described thus: Induction of nitric oxide release in phosphate buffer at pH 7.4 at 0.1 mM after 3 hrs by Griess method in presence of 0.5 mM of N-acetylcysteine. The class given is physicochemical. The conditions noted are these: pH 7.4, 3 h, 100 µM. A digest of the protocol:
as §1

Data set [4] deals with Rattus norvegicus. Nature of the data set: Antiinflammatory activity in albino rat assessed as inhibition of carrageenan-induced paw edema at 0.28 mmol/kg, po after 4 hrs relative to control. The class given is functional. A digest of the protocol:
(§2)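 Adult male albino rats (120–140 g), four per group, fasted 24 h with water allowed. Test agent suspended in 0.5% w/v aqueous CMC and given orally at 0.28 mmol/kg; controls received CMC alone. After 30 min, 0.1 mL fresh 1% carrageenan in saline was injected subplantar into the right hind paw and saline into the left. Paw thickness was measured by Vernier caliper; % inhibition = [(VR−VL)control − (VR−VL)treated]/(VR−VL)control ×100. Mean ± SEM, one-way ANOVA.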

Data set [5] can be described thus: Induction of nitric oxide release in phosphate buffer at pH 7.4 at 0.1 mM after 6 hrs by Griess method in presence of 0.5 mM of N-acetylcysteine. The class given is physicochemical. The conditions noted are these: pH 7.4, 6 h, 100 µM. In short, it runs like this:
as §1

Data set [6] is described as follows: Induction of nitric oxide release in phosphate buffer at pH 7.4 at 0.1 mM after 4 hrs by Griess method in presence of 0.5 mM of N-acetylcysteine. The class given is physicochemical. The conditions noted are these: pH 7.4, 4 h, 100 µM. In short, it runs like this: as §1
Data set [7] relates to Rattus norvegicus. In words: Gastrointestinal toxicity in albino rat assessed as ulcer index at 0.28 mmol/kg, po (reference value: 0.60 +/- 0.05). The class given is organism-based. The conditions noted are these: in vivo.
Data set [8] has as its system Rattus norvegicus. Nature of the data set: Antiinflammatory activity in albino rat assessed as inhibition of carrageenan-induced paw edema at 0.28 mmol/kg, po after 1 hr relative to control. The class given is functional. In short, it runs like this:
as §2
(In general: The carrageenan paw model is a standard test of acute inflammation.)

Data set [9] relates to Rattus norvegicus. In words: Antiinflammatory activity in albino rat assessed as inhibition of carrageenan-induced paw edema at 0.28 mmol/kg, po after 5 hrs relative to control. The class given is functional. A digest of the protocol: as §2
Data set [10] has as its system Rattus norvegicus. In words: Antiinflammatory activity in albino rat assessed as inhibition of carrageenan-induced paw edema at 0.28 mmol/kg, po after 2 hrs relative to control. The class given is functional. A digest of the protocol:
as §2

Data set [11] can be described thus: Induction of nitric oxide release in phosphate buffer at pH 7.4 at 0.1 mM after 2 hrs by Griess method in presence of 0.5 mM of N-acetylcysteine. The class given is physicochemical. The conditions noted are these: pH 7.4, 2 h, 100 µM. A digest of the protocol: as §1
The test system of data set [12] is Rattus norvegicus. In words: Antiinflammatory activity in albino rat assessed as inhibition of carrageenan-induced paw edema at 0.28 mmol/kg, po after 3 hrs relative to control. The class given is functional. A digest of the protocol:
as §2

For orientation: inhibition in vivo means the relative decrease from the control value, in per cent. With `CCn1c(SC/C(=N/O)c2ccccc2)nnc1-c1ccc(OC)cc1`, the Activity turned out to be 0.14 mol/mol in [1]; 0.08 mol/mol in [2]; 0.14 mol/mol in data set [3]; 0.12 mol/mol in data set [5]; 0.19 mol/mol in data set [6]; 0.11 mol/mol in [11]. Further, the inhibition in vivo at 280 µmol/kg with Rattus norvegicus [4] came to 78%; in the data set with Rattus norvegicus [8], 69%; in the data set on Rattus norvegicus [9] it was 71%; in the data set on Rattus norvegicus [10] it was 72%; in the data set with Rattus norvegicus [12], 75%. Also, the UI in the data set on Rattus norvegicus [7] amounted to 2.53.

Regarding `CCn1c(SC/C(=N/O)c2ccccc2)nnc1-c1cc(OC)c(OC)c(OC)c1`, the Activity in data set [1] turned out to be 0.18 mol/mol; in [2], 0.11 mol/mol; in [3] it was 0.12 mol/mol; in data set [5], 0.14 mol/mol; in data set [6] it was 0.21 mol/mol; in data set [11] it was 0.12 mol/mol. Further, the inhibition in vivo at 280 µmol/kg came to 79% in the data set with Rattus norvegicus [4]; 63% in the data set with Rattus norvegicus [8]; 74% with Rattus norvegicus [9]; 67% in the data set on Rattus norvegicus [10]; 69% in the data set with Rattus norvegicus [12]. Further, the UI in the data set with Rattus norvegicus [7] is given as 3.66.

For `C=CCn1c(SCC(=O)c2ccccc2)nnc1-c1ccccc1`, the inhibition in vivo at 280 µmol/kg in the data set on Rattus norvegicus [4] was found to be 66%; with Rattus norvegicus [8], 43%; with Rattus norvegicus [9], 66%; in the data set with Rattus norvegicus [10], 58%; in the data set on Rattus norvegicus [12], 70%. Besides, the UI in the data set with Rattus norvegicus [7] is on record as 2.44.

For `C=CCn1c(SCC(=O)c2ccccc2)nnc1-c1ccc(OC)cc1`, the inhibition in vivo at 280 µmol/kg in the data set on Rattus norvegicus [4] was found to be 67%; in the data set with Rattus norvegicus [8], 49%; in the data set on Rattus norvegicus [9] it was 61%; in the data set with Rattus norvegicus [10], 53%; in the data set on Rattus norvegicus [12], 63%. Besides, the UI in the data set with Rattus norvegicus [7] is given as 5.34.

Regarding `C=CCn1c(SCC(=O)c2ccccc2)nnc1-c1ccc(OC)c(OC)c1`, the inhibition in vivo at 280 µmol/kg came to 72% with Rattus norvegicus [4]; 61% with Rattus norvegicus [8]; 62% with Rattus norvegicus [9]; 63% in the data set with Rattus norvegicus [10]; 64% in the data set with Rattus norvegicus [12]. In the data set with Rattus norvegicus [7], the UI worked out at 4.26.

Regarding `C=CCn1c(SCC(=O)c2ccccc2)nnc1-c1cc(OC)c(OC)c(OC)c1`, the inhibition in vivo at 280 µmol/kg in the data set with Rattus norvegicus [4] turned out to be 66%; in the data set with Rattus norvegicus [8] it was 49%; in the data set with Rattus norvegicus [9], 60%; with Rattus norvegicus [10] it was 62%; in the data set with Rattus norvegicus [12], 66%. In addition, in the data set with Rattus norvegicus [7], the UI was determined as 6.39.

Take `CCn1c(SCC(=O)c2ccccc2)nnc1-c1ccccc1`: the inhibition in vivo at 280 µmol/kg came out at 63% in the data set on Rattus norvegicus [4]; 52% in the data set with Rattus norvegicus [8]; 51% in the data set with Rattus norvegicus [9]; 55% in the data set on Rattus norvegicus [10]; 61% in the data set on Rattus norvegicus [12]. Moreover, the UI with Rattus norvegicus [7] came to 4.49.

`CCn1c(SCC(=O)c2ccccc2)nnc1-c1ccc(OC)cc1`: the inhibition in vivo at 280 µmol/kg with Rattus norvegicus [4] was determined as 70%; in the data set with Rattus norvegicus [8], 53%; with Rattus norvegicus [9] it was 61%; in the data set with Rattus norvegicus [10], 60%; in the data set with Rattus norvegicus [12] it was 67%. For the same compound, in the data set with Rattus norvegicus [7], the UI is reported as 6.59.

Consider `CCn1c(SCC(=O)c2ccccc2)nnc1-c1cc(OC)c(OC)c(OC)c1`, for which the inhibition in vivo at 280 µmol/kg in the data set with Rattus norvegicus [4] is 72%; in the data set on Rattus norvegicus [8] it was 29%; with Rattus norvegicus [9], 59%; with Rattus norvegicus [10], 41%; with Rattus norvegicus [12], 49%. The UI with Rattus norvegicus [7] was 3.42.

As to `O=C(CSc1nnc(-c2ccccc2)n1-c1ccccc1)c1ccccc1`, the inhibition in vivo at 280 µmol/kg came out at 68% with Rattus norvegicus [4]; 53% in the data set with Rattus norvegicus [8]; 63% in the data set with Rattus norvegicus [9]; 60% in the data set with Rattus norvegicus [10]; 64% in the data set with Rattus norvegicus [12]. Also, the UI in the data set on Rattus norvegicus [7] worked out at 9.58.

Turning to `COc1ccc(-c2nnc(SCC(=O)c3ccccc3)n2-c2ccccc2)cc1`, the inhibition in vivo at 280 µmol/kg in the data set with Rattus norvegicus [4] was 68%; in the data set with Rattus norvegicus [8], 52%; with Rattus norvegicus [9], 61%; in the data set with Rattus norvegicus [10] it was 57%; with Rattus norvegicus [12] it was 58%. Moreover, the UI in the data set with Rattus norvegicus [7] amounted to 8.74.

Turning to `COc1ccc(-c2nnc(SCC(=O)c3ccccc3)n2-c2ccccc2)cc1OC`, the inhibition in vivo at 280 µmol/kg was found to be 65% with Rattus norvegicus [4]; 56% in the data set on Rattus norvegicus [8]; 59% in the data set on Rattus norvegicus [9]; 57% in the data set on Rattus norvegicus [10]; 59% in the data set with Rattus norvegicus [12]. Moreover, in the data set on Rattus norvegicus [7], the UI came to 9.41.

Take `COc1cc(-c2nnc(SCC(=O)c3ccccc3)n2-c2ccccc2)cc(OC)c1OC`: the inhibition in vivo at 280 µmol/kg in the data set on Rattus norvegicus [4] came out at 73%; with Rattus norvegicus [8], 44%; in the data set on Rattus norvegicus [9], 72%; in the data set with Rattus norvegicus [10], 51%; with Rattus norvegicus [12] it was 68%. Besides, the UI with Rattus norvegicus [7] turned out to be 5.29.

With `C=CCn1c(SC/C(=N\O)c2ccccc2)nnc1-c1ccccc1`, the Activity in data set [1] is reported as 0.22 mol/mol; in [2], 0.06 mol/mol; in data set [3], 0.13 mol/mol; in data set [5], 0.17 mol/mol; in [6] it was 0.16 mol/mol; in data set [11], 0.1 mol/mol. For the same compound, the inhibition in vivo at 280 µmol/kg with Rattus norvegicus [4] stood at 77%; with Rattus norvegicus [8], 58%; in the data set on Rattus norvegicus [9], 68%; with Rattus norvegicus [10], 60%; in the data set with Rattus norvegicus [12], 65%. The UI in the data set with Rattus norvegicus [7] is on record as 2.3.

Turning to `C=CCn1c(SC/C(=N/O)c2ccccc2)nnc1-c1ccc(OC)cc1`, the Activity in data set [1] is 0.15 mol/mol; in data set [2], 0.09 mol/mol; in data set [3], 0.12 mol/mol; in data set [5], 0.14 mol/mol; in data set [6] it was 0.15 mol/mol; in data set [11], 0.12 mol/mol. The inhibition in vivo at 280 µmol/kg in the data set with Rattus norvegicus [4] stood at 76%; in the data set with Rattus norvegicus [8] it was 61%; with Rattus norvegicus [9] it was 57%; with Rattus norvegicus [10], 66%; in the data set with Rattus norvegicus [12], 67%. For the same compound, the UI in the data set with Rattus norvegicus [7] is 1.14.

Take `C=CCn1c(SC/C(=N/O)c2ccccc2)nnc1-c1cc(OC)c(OC)c(OC)c1`: the Activity came to 0.17 mol/mol in data set [1]; 0.08 mol/mol in data set [2]; 0.12 mol/mol in data set [3]; 0.17 mol/mol in [5]; 0.13 mol/mol in data set [6]; 0.1 mol/mol in data set [11]. For the same compound, the inhibition in vivo at 280 µmol/kg in the data set with Rattus norvegicus [4] is 73%; with Rattus norvegicus [8], 61%; in the data set with Rattus norvegicus [9], 77%; in the data set with Rattus norvegicus [10], 68%; in the data set on Rattus norvegicus [12], 70%. The UI in the data set with Rattus norvegicus [7] was 5.52.
